The results in this text go back to ChEMBL document CHEMBL4513216, “Probing the Open Global Health Chemical Diversity Library for Multistage-Active Starting Points for Next-Generation Antimalarials” (ACS Infect Dis, 2020).

The structures appear in SMILES notation.

The nature of this data set: Toxicity liver stage against HepG2, at 10uM. It counts as cell-based. The note with it: human, HepG2-A16-CD81EGFP cells; read-out: INHIBITION
Details: test concentration 10 uM, cell line HepG2-A16-CD81EGFP. The essentials:
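Uninfected HepG2-A16-CD81EGFP cells, 3 × 10^3 per well, 1536-well, plated on prespotted compound at 10 μM final, parasite-free screening media added to match infected plates; puromycin 10 μM positive, DMSO 0.5% negative; run in parallel with 48 h PbLuc assay at 37 °C, 5% CO2; viability by CellTiter-Glo luminescence, normalized to controls.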
`O=C(NCC1(O)CCOCC1)c1ccc(F)cc1`: the cytotoxicity at 10 µM is -9.52%.
Take `CCCS(=O)(=O)N1CC[C@H]2OCC[C@@]2(c2nnc(C)o2)C1`: the cytotoxicity at 10 µM was 8.43%.
For `CN(C)C(=O)N1C[C@@H]2COC[C@]2(c2nnc(C3CC3)o2)C1`, the cytotoxicity at 10 µM was -4.05%.
On to `COc1cc(C(=O)NCC2CC2)nc2c(C)cc(F)cc12`, for which the cytotoxicity at 10 µM was 7.52%.
Next, `Cc1cnc(NC(=O)CSC2CCc3ccccc3NC2=O)s1` (stereo unspecified): -2.34%.
Regarding `CSCC(C)(O)CNC(=O)c1cc(Br)ccc1Cl` (stereo unspecified), the cytotoxicity at 10 µM is -25.1%.
As for `Cc1c(Cl)c(C(=O)NC(C)CN2CCOCC2)nn1C` (stereo unspecified), the cytotoxicity at 10 µM is -1.77%.
Turning to `COc1ccc(CNC(Cc2ccsc2)c2ncccc2C)cc1OC` (stereo unspecified), the cytotoxicity at 10 µM came to 0.735%.
As to `Cc1ccc(-c2cc(N)c(=O)n(CC(=O)NC3CCCCC3)n2)s1`, the cytotoxicity at 10 µM was 2.98%.
Consider `NCc1cnn(-c2ccccc2C(=O)NCCCn2ccnc2)c1`, for which the cytotoxicity at 10 µM is -3.01%.
Next, `N#Cc1cccc(OCCN2CCC(C(=O)N3CCOCC3)CC2)c1`: -42.3%; `Cc1nc(-c2cccs2)ccc1C(=O)N1CCN(CC(C)O)CC1` (stereo unspecified): -45.1%.
The result for `CN(C)CCNc1ncccc1CNC(=O)Nc1cc(F)cc(F)c1` reads 2.62%.
`CCCn1ccnc1-c1cccc(NC(=O)C2CCCOC2)c1` (stereo unspecified): the cytotoxicity at 10 µM was -2.43%.
On to `Clc1cc(CN2CCCN3CCCC3C2)c2ncccc2c1` (stereo unspecified), for which the cytotoxicity at 10 µM amounted to 19.5%.
As for `CCN(Cc1nc(-c2ccco2)no1)Cc1cccc2c1OCO2`, the cytotoxicity at 10 µM turned out to be 8.33%.
Take `CC(C)COc1cncc(NCCc2nnc3ccccn23)n1`: the cytotoxicity at 10 µM was 7.55%.
Next, `CC(C)N(C)S(=O)(=O)NCc1cccnc1N(C)C`: 2.57%; `CCNC(=O)c1ccc(NC(=O)N(C)Cc2cccn2C)c(C)c1`: -0.132%; `CCN1CCCC(NC(=O)c2ccc(C)[nH]c2=O)C1` (stereo unspecified): 9.95%.
The result for `CN(c1nc(Cn2cnccc2=O)cs1)C1CC1` reads -6.59%; that for `CCCC(=O)NC1CCCN(c2cncc(Br)c2)C1` (stereo unspecified), -38.5%.
The result for `Cn1c(N)nnc1SCc1c(F)cccc1Br` reads -43.2%; that for `CCc1nc(CN2CCCN(C(=O)Cc3cccs3)CC2)cs1`, 2.55%.
In the case of `CN(C)c1ccc(CNC2(c3ccc(F)cc3)CCOCC2)cc1F`, the cytotoxicity at 10 µM was 0.937%.
With `Cc1c(C(=O)NC2CCCOC2)nnn1-c1ccc(Cl)cc1F` (stereo unspecified), the cytotoxicity at 10 µM worked out at 8.55%.
Next, `CCOC(=O)C1CCN(C(=O)CN2CCCC2c2ccsc2)CC1` (stereo unspecified): -5.42%; `CC(=O)Nc1nc(CS(=O)(=O)Cc2ccccc2)cs1`: -3.39%; `CCn1cc(NC(=O)C2CCN(Cc3nc(C)c(C)s3)CC2)cn1`: 6.37%.
Consider `C=C(C)CN1CCC(NC(=O)NCCc2ccc(N(C)C)cc2)CC1`, for which the cytotoxicity at 10 µM was 2.2%.
Take `Cc1cc(=O)n2ncnc2n1CC(O)COCc1ccccc1Cl` (stereo unspecified): the cytotoxicity at 10 µM turned out to be 3.52%.
For the compound `Cc1sc2nc(C(F)(F)F)nc(N3CCN(S(C)(=O)=O)CC3)c2c1C`, the cytotoxicity at 10 µM was -8.07%.
In the case of `NC(c1ccc(F)cc1)c1cccs1` (stereo unspecified), the cytotoxicity at 10 µM came out at 15.6%.
In the case of `N#Cc1cccnc1NCc1ccc(S(=O)(=O)NCC2CCCO2)cc1` (stereo unspecified), the cytotoxicity at 10 µM is 5.98%.
As to `O=C(C1CCCN(Cc2cccnc2)C1)N1CCc2sccc2C1` (stereo unspecified), the cytotoxicity at 10 µM was 7.99%.
The result for `Cc1cnn(CCNC(C)c2nnc(-c3ccccc3)o2)c1` (stereo unspecified) reads -2.4%.
As for `Cc1cc(C)cc(C(=O)NCCCNc2ncccn2)c1`, the cytotoxicity at 10 µM amounted to 32.4%.
For the compound `OCCNC1CCc2cc3c(cc21)OCCO3` (stereo unspecified), the cytotoxicity at 10 µM was -5.82%.
With `Cc1cccc(N2CCN(C(=O)c3c(C)nn(C)c3C)CC2)c1C`, the cytotoxicity at 10 µM was -7.28%.
Turning to `CCCNC(=O)c1cccc(CNCc2csc(C(C)C)n2)c1`, the cytotoxicity at 10 µM was 6.14%.
Consider `CC(=O)NS(=O)(=O)c1ccc(F)c(C(F)(F)F)c1`, for which the cytotoxicity at 10 µM was -4.73%.
The result for `CC(C)N(Cc1ccc(C#N)cc1)C(=O)NCCNc1ncccn1` reads 3.78%; that for `COc1cc(F)cc(NC(=O)NCc2cccc(N(C)C)n2)c1`, 25%.
On to `O=C(Cc1ccc(F)cc1)NCCNS(=O)(=O)C1CCCC1`, for which the cytotoxicity at 10 µM turned out to be 9.31%.
With `CC1c2ncc(COc3cccnc3)n2CCN1Cc1ccco1` (stereo unspecified), the cytotoxicity at 10 µM is -105%.
Consider `Cc1ccoc1C(=O)N1CC[C@H]2C[C@H](c3nnc(C4CC4)o3)O[C@@H]2C1`, for which the cytotoxicity at 10 µM was -105%.
Regarding `Cc1noc([C@H]2C[C@@H]3CCN(C(=O)N(C)C)C[C@H]3O2)n1`, the cytotoxicity at 10 µM turned out to be 2.8%.
In the case of `COCCC(=O)N1CC2(CCN(Cc3ccoc3)C2)C1`, the cytotoxicity at 10 µM turned out to be 8.47%.
In the case of `CC(C)Nc1nc(N2CCOCC2)nc2c1CN(Cc1ccoc1)CC2`, the cytotoxicity at 10 µM stood at 1.52%.
Next, `CC1(C)C(C(=O)NCCC2CN(Cc3c[nH]cn3)CCO2)C1(C)C` (stereo unspecified): -3.67%; `Cc1nccn1-c1ccc(NC(=O)C2CCCN2CC2CC2)cc1` (stereo unspecified): -14%.
For `CCc1nc2c(NCC3COc4c(cccc4OC)C3)ncnc2o1` (stereo unspecified), the cytotoxicity at 10 µM was -0.164%.
Turning to `CN(C)C(=O)c1cccnc1N1CCOC(c2ccc(Cl)cc2)C1` (stereo unspecified), the cytotoxicity at 10 µM worked out at 9.39%.
Turning to `Oc1ccccc1CN1CCC(n2cc(-c3ccc(F)cc3)nn2)CC1`, the cytotoxicity at 10 µM was -2.68%.
`Cc1cc(C(=O)NCc2cccnc2N2CCCC(O)C2)c(C)o1` (stereo unspecified): the cytotoxicity at 10 µM stood at 16.3%.
For the compound `O=C(c1cc(=O)n(-c2ccccc2)[nH]1)N1CCCC(c2ccn[nH]2)C1` (stereo unspecified), the cytotoxicity at 10 µM is -2.21%.
As to `COc1ccc(OC2CCN(c3ccncc3)CC2)cc1`, the cytotoxicity at 10 µM worked out at 2.1%.
Next, `COc1ccc2c(c1)C(C(=O)N(C)CCCc1cnn(C)c1)CC(=O)N2` (stereo unspecified): -46.9%; `Oc1cccc(CN2CCN(C3CCc4ccccc4C3)CC2)c1` (stereo unspecified): 6.42%; `Cc1cnc(C)c(-c2cccc(-c3ccn(CCN4CCCC4)n3)c2)n1`: -10.5%.
Take `NC(=O)CN1CCC(C(=O)NCc2nc(-c3ccc(F)cc3)cs2)CC1`: the cytotoxicity at 10 µM is -5.79%.
As for `O=C(c1cc2c([nH]c1=O)CCC2)N1CCCCC1c1cccc(F)c1` (stereo unspecified), the cytotoxicity at 10 µM is -6.22%.
For the compound `O=C(C1CCC1)N1CCC(C2CCN(Cc3ccc(Cl)cc3)C2)CC1` (stereo unspecified), the cytotoxicity at 10 µM was -10.5%.
For `Cc1cc(C(=O)N[C@H]2COC[C@@H]2N2CCOCC2)c2ccc(F)cc2n1`, the cytotoxicity at 10 µM was -48.2%.
The result for `CCCN1CCc2[nH]cnc2C12CCN(C(=O)CCn1cccn1)CC2` reads 7.36%; that for `COC[C@]1(O)CCN(C(=O)c2cccc(CN(C)C)c2)CC1(C)C`, 3.26%; that for `O=C(NC1CC1)c1nc(Cn2c(C(F)F)nc3ccccc32)no1`, 7.59%.
Take `COc1cc(N2CCOC(c3ccc(F)cc3)C2)ncn1` (stereo unspecified): the cytotoxicity at 10 µM is 15.3%.
As to `Cc1ccc(C(=O)NCCN2CCOCC2)cc1N(C)S(C)(=O)=O`, the cytotoxicity at 10 µM amounted to 15.1%.
As to `CCC(CO)N(CC=C(C)C)Cc1ccsc1` (stereo unspecified), the cytotoxicity at 10 µM was 6.07%.
`COc1ccc(-c2nc3c([nH]2)CCNC3C(=O)O)c2ccccc12` (stereo unspecified): the cytotoxicity at 10 µM was 8.63%.
Regarding `Cc1cc(C)c2cc(CNCC3CCCO3)c3nn(C)c(=O)n3c2c1` (stereo unspecified), the cytotoxicity at 10 µM was -4.63%.
For the compound `O=C(CN1C=Nc2ccccc2S1(=O)=O)NCCCc1ccccc1`, the cytotoxicity at 10 µM was -3.54%.
Turning to `CN(CCOc1cccc(F)c1)Cc1nc2c(cnn2C)c(=O)[nH]1`, the cytotoxicity at 10 µM is -0.966%.
As for `NC(=O)C1CCN(Cc2csc(-c3ncccn3)n2)CC1`, the cytotoxicity at 10 µM is -6.04%.
With `c1ccc2oc(CN3CCCCC3Cn3cncn3)nc2c1` (stereo unspecified), the cytotoxicity at 10 µM is -13.9%.
Take `CCc1nccn1C1CCCN(C(=O)c2cnn3cccnc23)C1` (stereo unspecified): the cytotoxicity at 10 µM was -18.2%.
For the compound `O=C(COc1ccc(Cl)cc1)N1CCOCC1c1ncon1` (stereo unspecified), the cytotoxicity at 10 µM was -21%.
Regarding `CC(NC(=O)CSCC#N)c1ccccc1` (stereo unspecified), the cytotoxicity at 10 µM is -5.9%.
As for `c1ccc2oc(N3CCCCC3Cn3cncn3)nc2c1` (stereo unspecified), the cytotoxicity at 10 µM was -7.59%.
With `Cc1ccc(Cc2cnc(NC(=O)C3CNC(=O)N3)s2)cc1F` (stereo unspecified), the cytotoxicity at 10 µM was 1.11%.
In the case of `Cc1ccccc1CCNC(=O)C1CC(=O)N(CC(F)(F)F)C1` (stereo unspecified), the cytotoxicity at 10 µM was -6.17%.
Next, `Fc1cccc(F)c1Cn1c(C2CCNCC2)cc2cccnc21`: -3.4%.
With `Cc1noc(C)c1CN1CC[C@H]2OCC[C@@H](C(=O)NCC3CC3)[C@H]2C1`, the cytotoxicity at 10 µM was found to be 1.27%.
With `CN1CCN(Cc2cn3c(n2)CN(C(=O)c2cccn2C)CC3)CC1`, the cytotoxicity at 10 µM is 2.89%.
For the compound `COc1ccc(C[C@H]2CN(c3cc(OC)ncn3)CC[C@@H]2OC)cc1`, the cytotoxicity at 10 µM was 50%.
Consider `O=S(=O)(c1cccnc1)N1C[C@@H]2COC[C@]2(CN2CCOCC2)C1`, for which the cytotoxicity at 10 µM came out at 5.86%.
In the case of `CN(Cc1ccncc1)C1CC2(CCN(c3ncc(F)cn3)CC2)C1`, the cytotoxicity at 10 µM is 52.4%.
As to `Cn1cc(C(=O)NCc2cn3c(n2)CN(C2CCOCC2)CC3)cn1`, the cytotoxicity at 10 µM amounted to 11.2%.
Turning to `Cc1cnc(N2CCC3(CC(=O)N(Cc4csc(C)n4)C3)C2)nc1` (stereo unspecified), the cytotoxicity at 10 µM is -0.211%.
As to `CCOc1c(Br)cc(CNCCc2nnc3n2CCCCC3)cc1OC`, the cytotoxicity at 10 µM is -59.6%.
Next, `O=C(NCc1ccccn1)[C@@H]1CCO[C@@H]2CCN(Cc3ccoc3)C[C@H]21`: 5.33%.
Turning to `O=C1CC[C@H]2[C@H](CCN2c2ncccn2)N1c1ccccc1`, the cytotoxicity at 10 µM is 5.77%.
The result for `CN(Cc1ccco1)[C@@H]1CN(Cc2cccnc2)[C@@H]2CCCO[C@H]12` reads -79.8%.
For `CC(C)=CCN1C[C@@H]2CC[C@H]1CN(Cc1coc(C)n1)C2`, the cytotoxicity at 10 µM is 1.25%.
The result for `CCCn1nccc1NC(=O)CN1CCc2cnc(C(C)C)nc2C1` reads -5.59%.
